From PubChem
A selection: hits, their analogues and other compounds. The true share with any hit is near 1.5%.
M4 PAM: CHRM4 positive allosteric modulation. P08173. CHO-K1 hM4/Gqi5, Fluo-8 calcium fluorescence, ACh EC20; 0% = ACh EC20, 100% = maximal ACh. activation, % at 3 µM. actives 0.4% (n = 360,000);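 active means activation above its plate's cutoff, the mean activation of sample wells plus 3 SD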
Target sequence (P08173 whole entry, looked up): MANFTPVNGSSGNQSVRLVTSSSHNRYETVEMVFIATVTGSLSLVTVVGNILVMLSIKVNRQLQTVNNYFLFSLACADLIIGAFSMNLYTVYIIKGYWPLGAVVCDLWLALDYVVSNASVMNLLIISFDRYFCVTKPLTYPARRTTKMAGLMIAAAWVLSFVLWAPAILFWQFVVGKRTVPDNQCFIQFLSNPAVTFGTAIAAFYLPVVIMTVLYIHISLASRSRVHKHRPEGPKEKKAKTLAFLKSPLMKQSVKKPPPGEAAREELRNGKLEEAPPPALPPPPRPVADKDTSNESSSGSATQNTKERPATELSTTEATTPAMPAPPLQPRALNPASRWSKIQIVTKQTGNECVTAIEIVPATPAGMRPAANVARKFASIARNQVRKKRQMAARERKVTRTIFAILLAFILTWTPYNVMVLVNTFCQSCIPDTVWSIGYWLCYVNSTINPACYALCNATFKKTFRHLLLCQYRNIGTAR
CHRM4 antagonist: antagonists of human muscarinic M4 receptor (CHRM4) | AID 624125 | actives 0.73% (n = 360,000) | P08173 | CHO-hM4 cells, ACh EC80, Fluo-8 calcium fluorescence | inhibition, % at 3 µM;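 active means inhibition above its plate's cutoff, the mean inhibition of sample wells plus 3 SD, cut at about 27% in these data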;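 further: 0% = acetylcholine EC80 with DMSO and 100% = DMSO without agonist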
CHRM4 agonist: agonists of human muscarinic M4 receptor (CHRM4) | activation, % at 3 µM | CHO-K1 hM4/Gqi5, Fluo-8 calcium fluorescence; vehicle 0%, full acetylcholine response 100% | actives 0.14% (n = 360,000) | P08173;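 active means activation above the run mean over all test wells plus 3 SD, cut at about 32% in these data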;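 further: peak over basal fluorescence ratio per well then scaled between controls; 0% = DMSO wells and 100% = acetylcholine at EC100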
OXTR potentiator: human OXTR potentiation; actives 0.061% (n = 320,000); AID 2445; CHO-OTR cells, Fluo-8 calcium fluorescence, potentiator mode; 0% = oxytocin EC15, 100% = EC100; P30559; activation, % at 3 µM;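 active means activation above that plate's cutoff, the mean activation of tested compounds plus 3 SD, cut at about 6.6% in these data, passing the limit was not always enough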;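 further: 100% uses oxytocin at 75 nM as the full agonist control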
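Assay system: CHO-OTR cells, human receptor / Also added: oxytocin at about EC15, sub-maximal agonist stimulus / Dosing: single dose, 3.0 µM nominal final compound concentration / Incubation: 6 min pre-incubation, 100 s read / Technique: Fluo-8 calcium dye fluorescence / Read-out: % activation vs EC15 and EC100 oxytocin / Benchmarks: EC15 oxytocin low, 75 nM oxytocin high / Replicates: singlicate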
V1R ag counter: V1a receptor agonism, counter-screen for OXTR agonists | P37288 | CHO-V1R cells, Fluo-8 calcium fluorescence, agonist mode; 0% DMSO, 100% 3 nM vasopressin | activation, % at 3 µM | actives 0.25% (n = 320,000) | AID 2797;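 active means activation above the mean activation of all tested compounds plus 3 SD, per screening run, cut at about 20% in these data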;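 further: signal is peak over basal fluorescence ratio across a 100 second FLIPR read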
OXTR ag: human OXTR agonism; P30559; CHO-OTR cells, Fluo-8 calcium fluorescence; normalized: DMSO 0%, oxytocin 100%; activation, % at 3 µM; actives 0.32% (n = 320,000); AID 2435;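 active means activation above the mean of all tested compounds plus 3 SD, cutoff set per screening run, cut at about 20% in these data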;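 further: peak over basal fluorescence ratio from a 100 s FLIPR kinetic read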
OXTR ag confirm: human OXTR agonism, confirmation; activation, % at 3 µM; shares compounds with OXTR ag; AID 434963; CHO-OTR cells, Fluo-8 calcium fluorescence, agonist; actives 20% (n = 390);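 active means mean activation above about 20% derived from the earlier single-dose screen, limit read from the data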;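 further: peak over minimum fluorescence ratio per well during a 100 second FLIPR read; 0% = DMSO alone and 100% = oxytocin high control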
V1R ag counter 3x: counter-screen for oxytocin receptor agonists: V1a receptor agonists; shares compounds with OXTR ag; CHO-V1R cells, Fluo-8 calcium fluorescence, agonist; activation, % at 3 µM; actives 10% (n = 390); AID 434991;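 active means mean activation over triplicate exceeds the hit threshold set in the earlier primary screen, cut at about 20% in these data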;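 further: peak over basal fluorescence ratio within a 100 second read; 0% = DMSO alone and 100% = 3 nM vasopressin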
Numbers without * were called inactive; . = no result shown.

SMILES	M4 PAM	CHRM4 antagonist	CHRM4 agonist	OXTR potentiator	V1R ag counter	OXTR ag	OXTR ag confirm	V1R ag counter 3x
CCN(CC)c1ccc2cc(C(N)=O)c(=N)oc2c1	-5	-3	2	-12	1	1	.	.
NC(=O)c1cc(S(=O)(=O)NCc2ccc(F)cc2)cs1	1	2	2	-6	1	20*	0	0
CCN(CC)C(=O)c1cccc(-c2csc(C(NC(C)=O)c3cccc(OC)c3)n2)c1 (stereo unspecified)	-4	9	3	.	.	.	.	.
Fc1ccc(NC(=S)NC23CN4CN(CN(C4)C2)C3)cc1	9	0	1	-6	0	-1	.	.
CN1CCC(N(C)S(=O)(=O)c2ccc(NC(=O)COc3ccc(Br)cc3Cl)cc2)CC1	3	-2	11	-17	12	25*	9	8
Nc1nc(Cl)cc(N2CCC(c3cc(-c4ccc(Cl)cc4)n[nH]3)CC2)n1	-7	36*	26	-13	14	22*	9	11
COc1cc(-c2cnc3c(NC=O)cc(-c4ccsc4)cn23)cc(OC)c1OC	-5	9	8	.	.	.	.	.
CC(=O)c1ccc(N2CCN(c3ccccc3O)CC2)c([N+](=O)[O-])c1	-17	12	31	-33	15	23*	14	13
CCCCCCN1CCN(C2CN(Cc3cn(Cc4ccc(C)cc4)nn3)S(=O)(=O)C2)CC1 (stereo unspecified)	-10	0	2	.	.	.	.	.
Oc1ccc(Cl)cc1CNCc1ccc(F)cc1	5	-15	11	-16	9	28*	28*	19
COc1ccc(C(=O)c2ccc([N+](=O)[O-])cc2Cl)cc1	-6	-3	17	-3	-1	-2	.	.
CCOc1ccc(Nc2nc(NCC3CCCO3)c3ccccc3n2)cc1 (stereo unspecified)	-14	0	8	-26	9	20*	0	3
Cc1ccc(-c2noc(CCC(=O)NCCc3ccccc3Cl)n2)cc1	-1	-8	5	-16	5	20*	-1	0
CCCCCCCCN1C(=O)[C@H](CC(=O)NCc2ccc(C)o2)C[C@@]2(C(=O)OCC)CCC=C12	-3	-6	6	.	.	.	.	.
N#Cc1cccc(NC(=O)COC(=O)c2cc(S(=O)(=O)Nc3ccccc3Cl)ccc2O)c1	-4	-6	19	-10	15	20*	11	11
CCOc1ccc(OCC)c(NC(=O)CSc2nnnn2CC)c1	0	2	1	-16	0	22*	-1	-1
CC(=O)N1CCN(C(c2ccccc2)c2ccccc2)CC1	-5	1	1	6	1	-1	.	.
CC(NC(=O)CN1CCOCC1)c1ccccc1 (stereo unspecified)	3	-5	1	1	1	21*	0	0
COc1cccc(C2c3cc4c(cc3OC(N3CCOCC3)C2C)OCO4)c1O (stereo unspecified)	1	-14	4	.	.	.	.	.
C=CCOC(=O)C1=C[C@@H](c2ccc(C(F)(F)F)cc2)[C@H](CCCO)[C@@H](OCC)O1	10	-9	3	-9	-2	20*	-1	0
N#C/C(=C\c1ccc(O)cc1)C(=O)NCc1cccc(Cl)c1	-6	0	8	-9	18	20*	14	10
CCOC(=O)C(Cc1ccc(O)cc1)NC(=O)CCc1c[nH]c2ccccc12 (stereo unspecified)	-2	-5	9	-21	17	23*	19	3
